Measured values as given in ChEMBL document CHEMBL1944532, “Synthesis and evaluation of anticancer activity of some novel 6-aryl-2-(p-sulfamylphenyl)-pyridazin-3(2H)-ones” (Eur J Med Chem, 2012).

What was measured:
Format in all cases: functional
IGROV-1 [1] = experiment: Cytotoxicity against human IGROV1 cells after 48 hrs by SRB assay; settings: IGROV-1, 48 h
Outline: (§1)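 NCI ~60-line panel in RPMI-1640 with 5% fetal calf serum and 2 mM L-glutamine, pre-incubated 24 h. Compound in DMSO tested at five 10-fold concentrations (10^-4 to 10^-8 M) with 48 h continuous exposure. Growth measured by sulforhodamine B protein assay. GI50 (50% net growth inhibition), TGI (total inhibition) and LC50 (50% net cell death) derived from dose-response.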

OVCAR-5 = experiment: Cytotoxicity against human OVCAR5 cells after 48 hrs by SRB assay; settings: OVCAR-5, 48 h
Outline: (§2)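 NCI five-dose screen on the ~60-line human tumor panel. Cells grown in RPMI-1640 with 5% fetal calf serum and 2 mM L-glutamine, seeded at line-dependent density and preincubated 24 h. Compound added from DMSO at 10-fold dilutions from 10^-4 to 10^-8 M, continuous exposure 48 h. Growth read by sulforhodamine B protein stain. GI50, TGI and LC50 derived per line.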

CCRF-CEM = experiment: Cytotoxicity against human CCRF-CEM cells assessed as cell growth at 10 uM after 48 hrs by SRB assay; settings: read-out: Activity
Outline: (§3)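 NCI primary single-dose screen at 10^-5 M against the ~60 human tumour cell line panel. Cells grown in RPMI-1640 with 5% fetal calf serum and 2 mM L-glutamine and pre-incubated 24 h before compound addition. Compound added from DMSO solution with 48 h exposure. Growth read by sulforhodamine B protein staining.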

LOX IMVI = experiment: Cytotoxicity against human LOXIMVI cells assessed as cell growth at 10 uM after 48 hrs by SRB assay; settings: read-out: Activity
Outline: (§4)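 NCI primary single-dose screen at 10^-5 M against the full panel of about 60 human tumor cell lines. Cells were in RPMI-1640 with 5% fetal calf serum and 2 mM L-glutamine and preincubated 24 h. Compound was given in DMSO with 48 h exposure. Growth was estimated by sulforhodamine B protein assay.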

IGROV-1 [2] = experiment: Cytotoxicity against human IGROV1 cells assessed as cell growth at 10 uM after 48 hrs by SRB assay; settings: IGROV-1, 48 h, read-out: Activity; outline: as §3
MCF7 = experiment: Cytotoxicity against human MCF7 cells after 48 hrs by SRB assay; settings: MCF7, 48 h; outline: as §2
HCT-15 = experiment: Cytotoxicity against human HCT15 cells after 48 hrs by SRB assay; settings: HCT-15, 48 h; outline: as §1
MDA-MB-231 = experiment: Cytotoxicity against human MDA-MB-231/ATCC cells after 48 hrs by SRB assay; settings: MDA-MB-231, 48 h; outline: as §2
K562 = experiment: Cytotoxicity against human K562 cells after 48 hrs by SRB assay; settings: K562, 48 h; outline: as §1
HOP-92 [3] = experiment: Cytotoxicity against human HOP92 cells after 48 hrs by SRB assay; settings: HOP-92, 48 h; outline: as §1
NCI-H226 = experiment: Cytotoxicity against human NCI-H226 cells after 48 hrs by SRB assay; settings: NCI-H226, 48 h; outline: as §2
SN12C = experiment: Cytotoxicity against human SN12C cells assessed as cell growth at 10 uM after 48 hrs by SRB assay; settings: read-out: Activity
Outline: (§5)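 NCI primary one-dose screen at 10^-5 M against the full panel of about 60 human tumour cell lines, run to the NCI Drug Evaluation Branch protocol.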

U-251 [4] = experiment: Cytotoxicity against human U251 cells assessed as cell growth at 10 uM after 48 hrs by SRB assay; settings: U-251, 48 h, read-out: Activity; outline: as §5
BT-549 = experiment: Cytotoxicity against human BT549 cells after 48 hrs by SRB assay; settings: BT-549, 48 h; outline: as §1
SW-620 = experiment: Cytotoxicity against human SW620 cells after 48 hrs by SRB assay; settings: SW-620, 48 h
Outline: (§6)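 NCI 60-cell-line five-dose screen. Cells were grown in 1640 medium with 5% fetal calf serum and 2 mM L-glutamine, with inoculum density set by cell line, and pre-incubated 24 h. Compound in DMSO was added at 10^-4 to 10^-8 M (10-fold steps) with 48 h continuous exposure. Growth was read by SRB protein assay, and GI50, TGI and LC50 were derived from dose-response.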

OVCAR-3 [5] = experiment: Cytotoxicity against human OVCAR3 cells assessed as cell growth at 10 uM after 48 hrs by SRB assay; settings: OVCAR-3, 48 h, read-out: Activity; outline: as §4
HOP-62 = experiment: Cytotoxicity against human HOP62 cells assessed as cell growth at 10 uM after 48 hrs by SRB assay; settings: HOP-62, 48 h, read-out: Activity; outline: as §3
NCI-H522 = experiment: Cytotoxicity against human NCI-H522 cells assessed as cell growth at 10 uM after 48 hrs by SRB assay; settings: NCI-H522, 48 h, read-out: Activity; outline: as §4
U-251 [6] = experiment: Cytotoxicity against human U251 cells after 48 hrs by SRB assay; settings: U-251, 48 h; outline: as §6
MOLT-4 = experiment: Cytotoxicity against human MOLT4 cells assessed as cell growth at 10 uM after 48 hrs by SRB assay; settings: MOLT-4, 48 h, read-out: Activity; outline: as §4
OVCAR-3 [7] = experiment: Cytotoxicity against human OVCAR3 cells after 48 hrs by SRB assay; settings: OVCAR-3, 48 h; outline: as §2
786-0 = experiment: Cytotoxicity against human 786-0 cells assessed as cell growth at 10 uM after 48 hrs by SRB assay; settings: 786-0, 48 h, read-out: Activity; outline: as §3
KM12 = experiment: Cytotoxicity against human KM12 cells after 48 hrs by SRB assay; settings: KM12, 48 h; outline: as §2
HOP-92 [8] = experiment: Cytotoxicity against human HOP92 cells assessed as cell growth at 10 uM after 48 hrs by SRB assay; settings: HOP-92, 48 h, read-out: Activity; outline: as §3
EKVX = experiment: Cytotoxicity against human EKVX cells assessed as cell growth at 10 uM after 48 hrs by SRB assay; settings: read-out: Activity; outline: as §3

## CCc1ccc(-c2ccc(=O)n(-c3ccc(S(N)(=O)=O)cc3)n2)cc1
IGROV-1 [1]
  LC50: > 100 µM
IGROV-1 [1]; read-out: GI50
  GI50: 3.81 µM
IGROV-1 [1]; read-out: pGI50 (converted)
  GI50: 3.8 µM
IGROV-1 [1]; read-out: pTGI
  TGI: > 100 µM
OVCAR-5
  LC50: > 100 µM
OVCAR-5; read-out: GI50
  GI50: 41.4 µM
OVCAR-5; read-out: pGI50 (converted)
  GI50: 41.7 µM
OVCAR-5; read-out: pTGI
  TGI: > 100 µM
CCRF-CEM
  growth at 10 µM: 27.9%
LOX IMVI
  growth at 10 µM: 55.1%
IGROV-1 [2]
  growth at 10 µM: -5.72%
MCF7
  LC50: > 100 µM
MCF7; read-out: GI50
  GI50: 0.615 µM
MCF7; read-out: pGI50 (converted)
  GI50: 0.617 µM
MCF7; read-out: pTGI (converted)
  TGI: 19.1 µM
HCT-15
  LC50: > 100 µM
HCT-15; read-out: GI50
  GI50: 0.661 µM
HCT-15; read-out: pGI50 (converted)
  GI50: 0.661 µM
HCT-15; read-out: pTGI
  TGI: > 100 µM
MDA-MB-231
  LC50: > 100 µM
MDA-MB-231; read-out: GI50
  GI50: 12.1 µM
MDA-MB-231; read-out: pGI50 (converted)
  GI50: 12 µM
MDA-MB-231; read-out: pTGI
  TGI: > 100 µM
K562; read-out: GI50
  GI50: 0.257 µM
K562; read-out: pGI50 (converted)
  GI50: 0.257 µM
K562; read-out: pLC50 (the source's name) (converted)
  CC50: > 100 µM
K562; read-out: pTGI
  TGI: > 100 µM
HOP-92 [3]
  LC50: > 100 µM
HOP-92 [3]; read-out: GI50
  GI50: 17.3 µM
HOP-92 [3]; read-out: pGI50 (converted)
  GI50: 17.4 µM
HOP-92 [3]; read-out: pTGI (converted)
  TGI: 75.9 µM
NCI-H226
  LC50: > 100 µM
NCI-H226; read-out: GI50
  GI50: 13.5 µM
NCI-H226; read-out: pGI50 (converted)
  GI50: 13.5 µM
NCI-H226; read-out: pTGI
  TGI: > 100 µM
SN12C
  growth at 10 µM: 58.4%
U-251 [4]
  growth at 10 µM: 35%
BT-549
  LC50: 85.1 µM
BT-549; read-out: GI50
  GI50: 0.756 µM
BT-549; read-out: pGI50 (converted)
  GI50: 0.759 µM
BT-549; read-out: pTGI (converted)
  TGI: 17.8 µM
SW-620
  LC50: > 100 µM
SW-620; read-out: GI50
  GI50: 0.454 µM
SW-620; read-out: pGI50 (converted)
  GI50: 0.457 µM
SW-620; read-out: pTGI
  TGI: > 100 µM
OVCAR-3 [5]
  growth at 10 µM: -56.8%
HOP-62
  growth at 10 µM: 59.9%
NCI-H522
  growth at 10 µM: -33.6%
U-251 [6]
  LC50: > 100 µM
U-251 [6]; read-out: GI50
  GI50: 1.58 µM
U-251 [6]; read-out: pGI50 (converted)
  GI50: 1.58 µM
U-251 [6]; read-out: pTGI (converted)
  TGI: 24 µM
MOLT-4
  growth at 10 µM: 16%
OVCAR-3 [7]
  LC50: > 100 µM
OVCAR-3 [7]; read-out: GI50
  GI50: 0.429 µM
OVCAR-3 [7]; read-out: pGI50 (converted)
  GI50: 0.427 µM
OVCAR-3 [7]; read-out: pTGI
  TGI: > 100 µM
786-0
  growth at 10 µM: 50%
KM12
  LC50 (50% lethal concentration): > 100 µM
KM12; read-out: GI50
  GI50: 0.486 µM
KM12; read-out: pGI50 (converted)
  GI50: 0.49 µM
KM12; read-out: pTGI
  TGI: > 100 µM
HOP-92 [8]
  growth at 10 µM: 65.8%
EKVX
  growth at 10 µM: 69.1%
